Data published in ChEMBL document CHEMBL1240414, “Synthesis and anticonvulsant activity of new 6-methyl-1-substituted-4,6-diazaspiro[2.4]heptane-5,7-diones” (Eur J Med Chem, 2010).
Active and inactive are the calls of the source.

How the values were obtained:
Mus musculus [1] = experiment: Anticonvulsant activity in Kunming mouse assessed as protection against subcutaneous pentylenetetrazole-induced seizures at 30 mg/kg, ip after 0.5 hrs; assay type: functional, organism-based; parameters: dose 30 mg/kg
Summary of the method: (§1)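 Male Kunming mice (20 ± 2.0 g) received the compound ip as a suspension in 0.5% methylcellulose at 30, 100 or 300 mg/kg, one to four mice per dose. Pentylenetetrazole in 0.9% saline was given sc at 0.5 h and 4.0 h after dosing. Protection meant no threshold seizure (one clonic spasm episode of at least 5 s). Scored as protected/tested.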

Rattus norvegicus [2] = experiment: Neurotoxicity in Kunming rat assessed as minimum motor impairment at 30 mg/kg, po after 0.25 hrs by rotarod test; assay type: toxicity, organism-based; parameters: dose 30 mg/kg, route oral; conditions: in vivo
Summary of the method: (§2)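 Rotorod neurotoxicity in male Kunming rats (250 ± 5.0 g) given 30 mg/kg po, four rats per compound. Motor impairment was assessed at 0.25, 0.5, 1, 2 and 4 h after oral administration.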

Mus musculus [3] = experiment: Anticonvulsant activity in Kunming mouse assessed as protection against maximal electroshock-induced seizures at 100 mg/kg, ip after 0.5 hrs; assay type: functional, organism-based; parameters: dose 100 mg/kg
Mus musculus [4] = experiment: Neurotoxicity in Kunming mouse assessed as minimum motor impairment at 300 mg/kg, ip after 0.5 hrs by rotarod test; assay type: toxicity, organism-based; parameters: dose 300 mg/kg, route intraperitoneal; conditions: in vivo
Summary of the method: (§3)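 Rotorod neurotoxicity in male Kunming mice (20 ± 2.0 g) given ip doses of 30, 100 or 300 mg/kg as a suspension in 0.5% methylcellulose, one to four mice per dose. Motor impairment was examined at 0.5 h and 4.0 h after injection. Reported as number of animals showing toxicity/number tested.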

Rattus norvegicus [5] = experiment: Neurotoxicity in Kunming rat assessed as minimum motor impairment at 30 mg/kg, po after 0.5 hrs by rotarod test; assay type: functional, organism-based; parameters: dose 30 mg/kg; summary of the method: as §2
Rattus norvegicus [6] = experiment: Neurotoxicity in Kunming rat assessed as minimum motor impairment at 30 mg/kg, po after 4 hrs by rotarod test; assay type: functional, organism-based; parameters: dose 30 mg/kg; summary of the method: as §2
Mus musculus [7] = experiment: Anticonvulsant activity in Kunming mouse assessed as protection against subcutaneous pentylenetetrazole-induced seizures at 30 mg/kg, ip after 4 hrs; assay type: functional, organism-based; parameters: dose 30 mg/kg; summary of the method: as §1
Rattus norvegicus [8] = experiment: Anticonvulsant activity in Kunming rat assessed as protection against subcutaneous pentylenetetrazole-induced seizures at 30 mg/kg, po after 0.5 hrs; assay type: functional
Mus musculus [9] = experiment: Anticonvulsant activity in Kunming mouse assessed as protection against subcutaneous pentylenetetrazole-induced seizures at 100 mg/kg, ip after 4 hrs; assay type: functional, organism-based; parameters: dose 100 mg/kg; summary of the method: as §1
Mus musculus [10] = experiment: Neurotoxicity in Kunming mouse assessed as minimum motor impairment at 100 mg/kg, ip after 0.5 hrs by rotarod test; assay type: toxicity, organism-based; parameters: dose 100 mg/kg, route intraperitoneal; conditions: in vivo; summary of the method: as §3
Mus musculus [11] = experiment: Neurotoxicity in Kunming mouse assessed as minimum motor impairment at 100 mg/kg, ip after 4 hrs by rotarod test; assay type: toxicity, organism-based; parameters: dose 100 mg/kg, route intraperitoneal; conditions: in vivo; summary of the method: as §3
Mus musculus [12] = experiment: Anticonvulsant activity in Kunming mouse assessed as protection against maximal electroshock-induced seizures at 30 mg/kg, ip after 4 hrs; assay type: functional, organism-based; parameters: dose 30 mg/kg
Rattus norvegicus [13] = experiment: Neurotoxicity in Kunming rat assessed as minimum motor impairment at 30 mg/kg, po after 1 hr by rotarod test; assay type: functional, organism-based; parameters: dose 30 mg/kg; summary of the method: as §2
Mus musculus [14] = experiment: Neurotoxicity in Kunming mouse assessed as minimum motor impairment at 300 mg/kg, ip after 4 hrs by rotarod test; assay type: toxicity, organism-based; parameters: dose 300 mg/kg, route intraperitoneal; conditions: in vivo; summary of the method: as §3
Rattus norvegicus [15] = experiment: Anticonvulsant activity in Kunming rat assessed as protection against subcutaneous pentylenetetrazole-induced seizures at 30 mg/kg, po after 1 hr; assay type: functional
Mus musculus [16] = experiment: Neurotoxicity in Kunming mouse assessed as minimum motor impairment at 30 mg/kg, ip after 4 hrs by rotarod test; assay type: toxicity, organism-based; parameters: dose 30 mg/kg, route intraperitoneal; conditions: in vivo; summary of the method: as §3
Mus musculus [17] = experiment: Neurotoxicity in Kunming mouse assessed as minimum motor impairment at 30 mg/kg, ip after 0.5 hrs by rotarod test; assay type: toxicity, organism-based; parameters: dose 30 mg/kg, route intraperitoneal; conditions: in vivo; summary of the method: as §3
Mus musculus [18] = experiment: Anticonvulsant activity in Kunming mouse assessed as protection against maximal electroshock-induced seizures at 30 mg/kg, ip after 0.5 hrs; assay type: functional, organism-based; parameters: dose 30 mg/kg
Mus musculus [19] = experiment: Anticonvulsant activity in Kunming mouse assessed as protection against maximal electroshock-induced seizures at 300 mg/kg, ip after 4 hrs; assay type: functional, organism-based; parameters: dose 300 mg/kg
Rattus norvegicus [20] = experiment: Neurotoxicity in Kunming rat assessed as minimum motor impairment at 30 mg/kg, po after 2 hrs by rotarod test; assay type: functional, organism-based; parameters: dose 30 mg/kg; summary of the method: as §2
Mus musculus [21] = experiment: Anticonvulsant activity in Kunming mouse assessed as protection against maximal electroshock-induced seizures at 100 mg/kg, ip after 4 hrs; assay type: functional, organism-based; parameters: dose 100 mg/kg
Rattus norvegicus [22] = experiment: Anticonvulsant activity in Kunming rat assessed as protection against maximal electroshock-induced seizures at 30 mg/kg, po after 0.25 hrs; assay type: functional
Summary of the method: (§4)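 Male Kunming rats (250 ± 5.0 g) were dosed orally at 30 mg/kg, four rats per compound. Seizures were induced by a 150-mA corneal current for 0.2 s at 0.25, 0.5, 1, 2 and 4 h after dosing. Readout was the number of rats out of four protected against hindlimb tonic extension.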

Rattus norvegicus [23] = experiment: Anticonvulsant activity in Kunming rat assessed as protection against maximal electroshock-induced seizures at 30 mg/kg, po after 0.5 hrs; assay type: functional; summary of the method: as §4
Mus musculus [24] = experiment: Anticonvulsant activity in ip dosed Kunming mouse assessed as protection against subcutaneous pentylenetetrazole-induced seizures; assay type: functional
Summary of the method: (§5)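 Quantitative phase-II study in groups of 10 male Kunming mice. A range of ip doses in 0.5% carboxymethyl cellulose-0.9% saline (0.1 ml) was given until at least three points fell within 10–90% seizure protection (MES or scPTZ) or minimal neurotoxicity. Rotorod toxicity was read 30 min after dosing.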

Rattus norvegicus [25] = experiment: Anticonvulsant activity in Kunming rat assessed as protection against maximal electroshock-induced seizures at 30 mg/kg, po after 1 hr; assay type: functional; summary of the method: as §4
Mus musculus [26] = experiment: Anticonvulsant activity in Kunming mouse assessed as protection against subcutaneous pentylenetetrazole-induced seizures at 100 mg/kg, ip after 0.5 hrs; assay type: functional, organism-based; parameters: dose 100 mg/kg; summary of the method: as §1
Mus musculus [27] = experiment: Anticonvulsant activity in ip dosed Kunming mouse assessed as time peak effect; assay type: functional
Rattus norvegicus [28] = experiment: Anticonvulsant activity in Kunming rat assessed as protection against maximal electroshock-induced seizures at 30 mg/kg, po after 2 hrs; assay type: functional; summary of the method: as §4
Mus musculus [29] = experiment: Protective index, ratio of TD50 for neurotoxicity in ip dosed Kunming mouse to ED50 for Kunming mouse by MES test; assay type: functional
[30] = Neurotoxicity in ip dosed Kunming mouse assessed as minimum motor impairment by rotarod test; assay type: toxicity, organism-based; conditions: in vivo; summary of the method: as §5
Rattus norvegicus [31] = experiment: Anticonvulsant activity in Kunming rat assessed as protection against maximal electroshock-induced seizures at 30 mg/kg, po after 4 hrs; assay type: functional; summary of the method: as §4
Mus musculus [32] = experiment: Anticonvulsant activity in Kunming mouse assessed as protection against subcutaneous pentylenetetrazole-induced seizures at 300 mg/kg, ip after 0.5 hrs; assay type: functional, organism-based; parameters: dose 300 mg/kg; summary of the method: as §1
Mus musculus [33] = experiment: Anticonvulsant activity in ip dosed Kunming mouse assessed as protection against maximal electroshock-induced seizures; assay type: functional; summary of the method: as §5
Mus musculus [34] = experiment: Protective index, ratio of TD50 for neurotoxicity in ip dosed Kunming mouse to ED50 for Kunming mouse by sPTZ test; assay type: functional
Mus musculus [35] = experiment: Anticonvulsant activity in Kunming mouse assessed as protection against subcutaneous pentylenetetrazole-induced seizures at 300 mg/kg, ip after 4 hrs; assay type: functional, organism-based; parameters: dose 300 mg/kg; summary of the method: as §1

Row | SMILES | Activity (Mus musculus [1]) | Activity (Rattus norvegicus [2]) | Activity (Mus musculus [4]) | Activity (Rattus norvegicus [5]) | Activity (Rattus norvegicus [6]) | Activity (Mus musculus [7]) | Activity (Mus musculus [10]) | Activity (Mus musculus [11]) | Activity (Rattus norvegicus [13]) | Activity (Mus musculus [14]) | Activity (Rattus norvegicus [15]) | Activity (Mus musculus [16]) | Activity (Mus musculus [17]) | Activity (Mus musculus [18]) | Activity (Mus musculus [19]) | Activity (Rattus norvegicus [20]) | Activity (Rattus norvegicus [22]) | Activity (Rattus norvegicus [23]) | Activity (Rattus norvegicus [25]) | Activity (Rattus norvegicus [28]) | also measured
1 | COc1cccc(C2CC23NC(=O)N(C)C3=O)c1OC (stereo unspecified) | inactive | Non-toxic | Toxic | Not toxic | Not toxic | inactive | Non-toxic | Non-toxic | Not toxic | Non-toxic | inactive | Non-toxic | Non-toxic | Active | Active | Not toxic |  |  |  |  | Activity (Mus musculus [3]): Active; Activity (Rattus norvegicus [8]): 25%; Activity (Mus musculus [9]): inactive; Activity (Mus musculus [12]): inactive
2 | COc1ccc(C2CC23NC(=O)N(C)C3=O)c(OC)c1OC (stereo unspecified) | inactive | Non-toxic | Non-toxic | Not toxic | Not toxic | inactive | Non-toxic | Non-toxic | Not toxic | Non-toxic | inactive | Non-toxic | Non-toxic | inactive | Active | Not toxic |  |  |  |  | Activity (Mus musculus [21]): inactive; Activity (Mus musculus [12]): inactive
3 | CN1C(=O)NC2(CC2c2ccc(S(C)(=O)=O)cc2)C1=O (stereo unspecified) | Active | Non-toxic |  | Not toxic | Not toxic | inactive | Non-toxic | Non-toxic | Not toxic | Non-toxic | 25% | Non-toxic | Non-toxic | Active | Active | Not toxic | inactive | 50% | 50% | 75% | ED50 (Mus musculus [24]): 427 mg/kg; Activity (Mus musculus [26]): Active; Time (Mus musculus [27]): 0.5 h; Activity (Mus musculus [21]): Active; PI (Mus musculus [29]): 24.8; TD50 [30]: 310 mg/kg; Activity (Rattus norvegicus [31]): 75%; Activity (Mus musculus [32]): Active; ED50 (Mus musculus [33]): 12.5 mg/kg; PI (Mus musculus [34]): 0.73
4 | CCCCC1CC12NC(=O)N(C)C2=O (stereo unspecified) | Active | Non-toxic | Non-toxic | Not toxic | Not toxic | inactive | Non-toxic | Non-toxic | Not toxic | Non-toxic |  | Non-toxic | Non-toxic | Active |  | Not toxic | 25% | inactive | 50% | inactive | Activity (Mus musculus [9]): inactive; Activity (Rattus norvegicus [31]): inactive
5 | CN1C(=O)NC2(CC2c2ccccc2)C1=O (stereo unspecified) | inactive | Non-toxic | Toxic | Not toxic | Not toxic | inactive | Non-toxic | Non-toxic | Not toxic |  |  | Non-toxic | Non-toxic | Active |  | Not toxic | inactive | 25% | inactive | inactive | Activity (Mus musculus [26]): inactive; Activity (Mus musculus [9]): inactive; Activity (Rattus norvegicus [31]): inactive; Activity (Mus musculus [32]): inactive; Activity (Mus musculus [35]): inactive
6 | CN1C(=O)NC2(CC2c2ccc(F)cc2)C1=O (stereo unspecified) | Active | Non-toxic | Non-toxic | Not toxic | Not toxic | inactive | Non-toxic | Non-toxic | Not toxic | Non-toxic | 25% | Non-toxic | Non-toxic | Active | Active | Not toxic | inactive | 25% | inactive | 25% | Activity (Mus musculus [26]): Active; Activity (Mus musculus [21]): Active; Activity (Rattus norvegicus [31]): inactive; Activity (Mus musculus [32]): Active
7 | O=C1NC(=O)C(c2ccccc2)(c2ccccc2)N1 [PHENYTOIN] |  |  |  |  |  |  |  |  |  |  |  |  |  |  |  |  |  | Active |  |  | ED50 (Mus musculus [24]): > 300 mg/kg; Time (Mus musculus [27]): 2 h
